Assay results reported in paper PMC4569680 (Advances in Therapy, 2015).
Like-named read-outs stand apart in the source and are kept apart here. Marks after values point to notes of the source that are not given here.

Tests used:
[1] = cited from earlier work
[2] = test system: Japanese patients with T2DM; assay: Volume-related safety; format: in vivo, human
How it was run: (§1)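 Volume-related safety was followed as changes from baseline in blood and urinary laboratory parameters: urine volume, sodium excretion, urine and serum osmolality, and hematocrit. Vital signs covered blood pressure, pulse rate and body temperature. Patients received 25–400 mg QD or placebo on Day 1 and Days 3–16 with standardized meals. Urine was collected in timed intervals or 0–24 h pools.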

[3] = test system: Japanese patients with T2DM; assay: Urinary electrolyte excretion in 24 hours; format: in vivo, human
How it was run: as §1

[4] = test system: Japanese patients with T2DM; assay: Urinary glucose excretion; format: in vivo, human; settings: for mean change from baseline in UGE0–24h: Day 1
How it was run: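 Urine was collected in timed intervals (0–2 through 13–24 h) on Days 0, 1 and 16, and as 0–24 h pools on Days 2–6, 15, 17 and 18. Dosing was 25–400 mg or placebo QD on Day 1 and Days 3–16. Change from the Day 0 single-blind placebo baseline was determined on each collection day.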

[5] = 24-h urinary excretion rate of unchanged canagliflozin; format: in vivo, human; settings: for Urinary excretion rate: mean (SD)
How it was run: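 Urine was collected 0–24 h on Days 1 and 16 during once-daily dosing at 25, 100, 200 or 400 mg, given on Day 1 and Days 3–16 between 8:00 and 9:00 a.m. A standardized breakfast followed within 10 min. Unchanged drug was measured by solid-phase extraction and HPLC-MS/MS with a 13C6-labelled internal standard. The validated range was 1–2000 ng/mL.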

[6] = test system: Japanese patients with T2DM; assay: Adverse events; format: in vivo, human
[7] = test system: Japanese patients with T2DM; assay: Renal threshold for glucose excretion; format: in vivo, human; settings: Days 1 and 16, versus baseline Day 0
How it was run: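 RTG was calculated post hoc for Days 0, 1 and 16 from measured plasma glucose, UGE and estimated glomerular filtration rate. Day 0 was a single-blind placebo baseline after an overnight fast; standardized meals were given at about 0, 4.5 and 10.5 h post-dose.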

[8] = format: in vivo, human; settings: for AR (accumulation ratio): AUC0–24h Day 16 / AUC0–24h Day 1, mean (SD)
How it was run: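 Patients received 25–400 mg QD or placebo on Day 1 and Days 3–16, fasted overnight, with a standardized breakfast within 10 min. Venous blood was drawn at 0, 0.5, 1, 1.5, 2, 3, 4, 6, 8 and 12 h on Days 1 and 16, and before breakfast on Days 2, 17 and 18. Drug was measured by HPLC-MS/MS, range 1–2000 ng/mL. AR = AUC0–24h Day 16/Day 1; linearity factor = AUC0–24h Day 16/AUC0–∞ Day 1.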

[9] = canagliflozin groups pooled, 2 cases in 2 of 51 patients
[10] = 25 mg QD repeated dose, Day 16, mean (SD), n = 12
[11] = 25 mg single dose, Day 1, mean (SD), n = 12
[12] = 100 mg QD repeated dose, Day 16, mean (SD), n = 12
[13] = 100 mg single dose, Day 1, mean (SD), n = 12
[14] = 200 mg QD repeated dose, Day 16, mean (SD), n = 14
[15] = 200 mg single dose, Day 1, mean (SD), n = 14
[16] = 400 mg QD repeated dose, Day 16, mean (SD), n = 13
[17] = 400 mg single dose, Day 1, mean (SD), n = 13

NS(=O)(=O)c1cc2c(cc1Cl)N=CNS2(=O)=O [chlorothiazide]
persistence of diuretic effects [1]: about 1 week

Cc1ccc([C@@H]2O[C@H](CO)[C@@H](O)[C@H](O)[C@H]2O)cc1Cc1ccc(-c2ccc(F)cc2)s1 [Canagliflozin]
24-h urine volume ([2]; Day 1, canagliflozin groups): slightly increased | change in urine osmolality over time from baseline ([2]; Day 1, canagliflozin-treated groups): trend toward an increase | pulse rate and incidence of orthostatic hypotension ([2]; data not shown): No increases were observed | hematocrit level ([2]; during the study period): remained unchanged | serum osmolality ([2]; during the treatment period): maintained constant | mean systolic and diastolic blood pressures ([2]; groups that received ≥100 mg): tended to decrease | urinary sodium excretion ([3]; Day 1, reversed within a week): transient nominal increase | urinary excretion of electrolytes (potassium, chloride, calcium, magnesium, inorganic phosphorus) ([3]; canagliflozin-treated groups compared with the placebo group): No remarkable changes were observed | UGE after the last administration ([4]; 24–48 and 48–72 h after the last administration, ≥100 mg): increase in UGE was detected | mean change from baseline in UGE0–24h ([4]; 25-mg group): approximately 60 g/day | mean change from baseline in UGE0–24h ([4]; 100–400-mg groups): 80 to 110 g/day | Urinary excretion rate ([5]; 25 mg QD repeated dose, Day 16, 0–24 h, n = 12): 0.599 (0.183) % | Urinary excretion rate ([5]; 25 mg single dose, Day 1, 0–24 h, n = 12): 0.387 (0.070) % | Urinary excretion rate ([5]; 100 mg QD repeated dose, Day 16, 0–24 h, n = 12): 0.641 (0.204) % | Urinary excretion rate ([5]; 100 mg single dose, Day 1, 0–24 h, n = 12): 0.384 (0.084) % | Urinary excretion rate ([5]; 200 mg QD repeated dose, Day 16, 0–24 h, n = 14): 0.614 (0.195) % | Urinary excretion rate ([5]; 200 mg single dose, Day 1, 0–24 h, n = 14): 0.424 (0.107) % | Urinary excretion rate ([5]; 400 mg QD repeated dose, Day 16, 0–24 h, n = 13): 0.495 (0.153) % | Urinary excretion rate ([5]; 400 mg single dose, Day 1, 0–24 h, n = 13): 0.385 (0.097) % | 24-h urinary excretion rate of unchanged canagliflozin ([5]; Day 1, means at each dose): approximately 0.4% | 24-h urinary excretion rate of unchanged canagliflozin ([5]; Day 16, means at each dose): 0.5–0.6% | nasopharyngitis, patients with AE ([6]; canagliflozin groups pooled, 1 case in 1 of 51 patients): 2.0% | dizziness, patients with AE [6, 9]: 3.9% | toothache, patients with AE [6, 9]: 3.9% | urine ketone body present, patients with AE ([6]; canagliflozin groups pooled, 3 cases in 3 of 51 patients): 5.9% | anemia, patients with AE ([6]; canagliflozin groups pooled, 4 cases in 4 of 51 patients): 7.8% | diarrhea, patients with AE ([6]; canagliflozin groups pooled, 6 cases in 5 of 51 patients): 9.8% | occult blood positive, patients with AE ([6]; canagliflozin groups pooled, 14 cases in 12 of 51 patients): 23.5% | urinary ketones observed ([6]; canagliflozin-treated groups, all mild): 3 patients | urinary ketones observed ([6]; dose of 200 mg): 2 cases | urinary ketones observed ([6]; dose of 400 mg): 1 case | tolerability ([6]; short-term study, patients with T2DM, 25–400 mg): well tolerated | AEs related to skin disorders ([6]; whole study): not observed | RTG0–24h [7]: decreased | AUC0–24h [8, 10]: 1556 (387) ng·h/mL | C max [8, 10]: 263 (91) ng/mL | t 1/2 [8, 10]: 14.21 (7.46) h | t max ([8]; 25 mg QD repeated dose, Day 16, median [min–max], n = 12): 1.0 [1.0–3.0] h | AUC0–24h [8, 11]: 1295 (240) ng·h/mL | C max [8, 11]: 248 (55) ng/mL | t 1/2 [8, 11]: 10.70 (1.76) h | t max ([8]; 25 mg single dose, Day 1, median [min–max], n = 12): 1.0 [1.0–2.0] h | AR (accumulation ratio) ([8]; 25 mg, n = 12): 1.19 (0.12) | AUC0–24h [8, 12]: 6635 (1367) ng·h/mL | C max [8, 12]: 1136 (330) ng/mL | t 1/2 [8, 12]: 11.81 (3.22) h | t max ([8]; 100 mg QD repeated dose, Day 16, median [min–max], n = 12): 1.0 [1.0–1.5] h | AUC0–24h [8, 13]: 5468 (899) ng·h/mL | C max [8, 13]: 1126 (228) ng/mL | t 1/2 [8, 13]: 10.22 (1.89) h | t max ([8]; 100 mg single dose, Day 1, median [min–max], n = 12): 1.0 [1.0–1.5] h | AR (accumulation ratio) ([8]; 100 mg, n = 12): 1.21 (0.12) | t 1/2 ([8]; 200 mg QD repeated dose, Day 16, mean (SD), n = 13): 16.16 (5.87)^c h | AUC0–24h [8, 14]: 16,716 (5464) ng·h/mL | C max [8, 14]: 2688 (805) ng/mL | t max ([8]; 200 mg QD repeated dose, Day 16, median [min–max], n = 14): 1.3 [1.0–1.5] h | AUC0–24h [8, 15]: 11,991 (3042) ng·h/mL | C max [8, 15]: 2304 (539) ng/mL | t 1/2 [8, 15]: 13.26 (4.96) h | t max ([8]; 200 mg single dose, Day 1, median [min–max], n = 14): 1.0 [1.0–1.5] h | AR (accumulation ratio) ([8]; 200 mg, n = 14): 1.38 (0.17) | t 1/2 ([8]; 400 mg QD repeated dose, Day 16, mean (SD), n = 12): 15.76 (5.56)^d h | AUC0–24h [8, 16]: 30,766 (7916) ng·h/mL | C max [8, 16]: 5236 (1123) ng/mL | t max ([8]; 400 mg QD repeated dose, Day 16, median [min–max], n = 13): 1.0 [1.0–1.5] h | AUC0–24h [8, 17]: 21,836 (4983) ng·h/mL | C max [8, 17]: 5028 (1733) ng/mL | t 1/2 [8, 17]: 12.15 (2.34) h | t max ([8]; 400 mg single dose, Day 1, median [min–max], n = 13): 1.0 [1.0–3.0] h | AR (accumulation ratio) ([8]; 400 mg, n = 13): 1.42 (0.29) | mean accumulation ratios (ARs) ([8]; AUC0–24h Day 16 / AUC0–24h Day 1, across doses 25–400 mg): 1.19–1.42 | linearity factors ([8]; AUC0–24h Day 16 / AUC0–∞ Day 1, any dose (25, 100, 200, 400 mg)): ~1 | elimination half-life (t 1/2) ([8]; Day 1, across doses 25–400 mg): 10.22 to 13.26 h | elimination half-life (t 1/2) ([8]; Day 16, across doses 25–400 mg): 11.81 to 16.16 h | t max ([8]; Day 16, across doses 25–400 mg): 1.0 to 1.3 h | plasma concentration reaches steady state ([8]; repeated QD dosing from Day 3, all doses): ≤ 7 days
